Screens: PubChem, several laboratories
Bcl-B Bim block = human Bim-Bcl-B interaction inhibition | Q9HD36 | bead-based flow cytometry, Bim peptide-Bcl-B binding | inhibition, % at 10 µM | 190,000 tested, 0.073% active | AID 951
Bim-Bcl-XL = human Bim-Bcl-XL interaction inhibition | Bim peptide-Bcl-XL binding, bead flow cytometry, fluorescence | 190,000 tested, 0.04% active | inhibition, % at 10 µM
Target sequence (Q07817 whole entry, looked up): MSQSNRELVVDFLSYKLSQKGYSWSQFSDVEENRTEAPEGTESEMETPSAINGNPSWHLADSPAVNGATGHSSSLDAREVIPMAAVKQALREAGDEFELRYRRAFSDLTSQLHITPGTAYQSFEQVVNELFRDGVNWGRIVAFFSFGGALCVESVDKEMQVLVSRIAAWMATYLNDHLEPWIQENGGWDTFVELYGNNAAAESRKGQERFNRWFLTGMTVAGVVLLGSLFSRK
Bcl-2 Bim block = human Bim-Bcl-2 interaction inhibition | Bead-based flow cytometry, Bim peptide-Bcl-2 binding | P10415 | 190,000 tested, 0.06% active | inhibition, % at 10 µM; in the data active = inhibition above about 40%
Target sequence (P10415 whole entry, looked up): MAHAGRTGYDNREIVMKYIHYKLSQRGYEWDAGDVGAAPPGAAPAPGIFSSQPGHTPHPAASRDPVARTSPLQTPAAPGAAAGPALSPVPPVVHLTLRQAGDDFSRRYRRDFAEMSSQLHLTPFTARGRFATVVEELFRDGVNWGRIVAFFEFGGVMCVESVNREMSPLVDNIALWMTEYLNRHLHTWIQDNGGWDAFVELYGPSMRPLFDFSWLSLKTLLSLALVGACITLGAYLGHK
Bcl-W Bim block = disrupts Bim peptide binding to human Bcl-W. bead-based flow cytometry. 190,000 tested, 0.02% active. inhibition, % at 10 µM;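 also: higher means less fluorescent Bim peptide bound to Bcl-W beads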
Target sequence (Q92843 whole entry, looked up): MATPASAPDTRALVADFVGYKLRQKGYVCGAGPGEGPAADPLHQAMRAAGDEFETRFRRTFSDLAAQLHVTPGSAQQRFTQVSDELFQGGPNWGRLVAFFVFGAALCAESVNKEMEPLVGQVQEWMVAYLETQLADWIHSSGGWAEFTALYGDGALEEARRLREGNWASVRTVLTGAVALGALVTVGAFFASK
Rad51 HR inh = Rad51 (human) homologous recombination inhibition | Q06609 | hRad51 DNA strand exchange, fluorescence dequenching | inhibition, % at 10 µM | 200,000 tested, 0.085% active;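 active = inhibition above 40% at the single screening dose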
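Test system: preformed human Rad51 ssDNA filaments. Compound dosing: single dose, 10 µM final compound. Incubation: filaments 15 min 37 °C, then compound 30 min. Technique: FRET fluorescence dequenching, excitation 485 nm, emission 520 nm. Read-out basis: percent inhibition from fluorescence, normalised to plate control and blank means. Benchmarks: plate controls and plate blanks.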
Bfl-1 Bim block = inhibitors of Bim-Bfl-1 interaction, human; inhibition, % at 10 µM; 190,000 tested, 0.12% active; AID 1008; Bead-based flow cytometry, Bim-Bfl-1 binding inhibition
A number is an active result. In the library only some 0.23% were active in any assay of this set; here they are far more common. Rule as the data show it, unless noted: active = inhibition above about 40%.

`COC(=O)COc1ccc(S(=O)(=O)NCCC2=CCCCC2)cc1` gave Bcl-B Bim block inactive, Bim-Bcl-XL inactive, Bcl-2 Bim block inactive, Bcl-W Bim block inactive, Rad51 HR inh inactive and Bfl-1 Bim block inactive.
For NC(=O)c1ccc(NC(=O)CSc2nnc(-c3ccncc3)n2Cc2ccco2)cc1 the results were Rad51 HR inh inactive.
For O=C(CCC(=O)Nc1ccc(Cl)cc1Cl)N/N=C/c1ccc([N+](=O)[O-])o1 the results were Bcl-B Bim block inactive, Bim-Bcl-XL inactive, Bcl-2 Bim block inactive, Bcl-W Bim block inactive, Rad51 HR inh inactive and Bfl-1 Bim block inactive.
`Cc1ccccc1NC(=O)NCC1CCCO1` (stereo unspecified) gave Bcl-B Bim block inactive, Bim-Bcl-XL inactive, Bcl-2 Bim block inactive, Bcl-W Bim block inactive, Rad51 HR inh 42.4 and Bfl-1 Bim block inactive.
`CC(NC(=S)Nc1ccccc1Cl)C(c1cccs1)N1CCCC1` (stereo unspecified) gave Bcl-B Bim block inactive, Bim-Bcl-XL inactive, Bcl-2 Bim block inactive, Bcl-W Bim block inactive, Rad51 HR inh inactive and Bfl-1 Bim block inactive.
For O=C1N/C(=C/c2cccn2-c2ccccc2)C(=O)N1Cc1ccc(F)cc1 the results were Bcl-B Bim block inactive, Bim-Bcl-XL inactive, Bcl-2 Bim block inactive, Bcl-W Bim block inactive, Rad51 HR inh inactive and Bfl-1 Bim block 42.0.
COc1ccc(N(C(=O)c2cc3ccccc3oc2=O)C2C=CS(=O)(=O)C2)cc1 (stereo unspecified) was read as Bcl-B Bim block inactive, Bim-Bcl-XL inactive, Bcl-2 Bim block inactive, Bcl-W Bim block inactive, Rad51 HR inh inactive and Bfl-1 Bim block inactive.
CC1CCN(C(=O)c2ccc(CSc3nc4ccncc4n3Cc3ccc(F)cc3)cc2)CC1 was read as Bcl-B Bim block inactive, Bim-Bcl-XL inactive, Bcl-2 Bim block inactive, Bcl-W Bim block inactive, Rad51 HR inh inactive and Bfl-1 Bim block inactive.
For COc1ccc(C2C(=O)c3ccccc3C2=O)c(OC)c1 the results were Bcl-B Bim block inactive, Bim-Bcl-XL inactive, Bcl-2 Bim block inactive, Bcl-W Bim block inactive, Rad51 HR inh 100.3 and Bfl-1 Bim block inactive.
Screening Cc1ccc(-c2ccc(=O)n(CC(=O)NCc3ccc(F)cc3)n2)cc1 returned Bcl-B Bim block inactive, Bim-Bcl-XL inactive, Bcl-2 Bim block inactive, Bcl-W Bim block inactive, Rad51 HR inh 50 and Bfl-1 Bim block inactive.
Screening CN(Cc1cccs1)C(=O)CCc1c[nH]c2ccccc12 returned Bcl-B Bim block 50, Bim-Bcl-XL inactive, Bcl-2 Bim block 48, Bcl-W Bim block inactive, Rad51 HR inh inactive and Bfl-1 Bim block inactive.
COc1ccc(-n2cnnc2SCC(=O)Nc2cc(C)on2)cc1 was read as Bcl-B Bim block inactive, Bim-Bcl-XL inactive, Bcl-2 Bim block inactive, Bcl-W Bim block inactive, Rad51 HR inh 44.4 and Bfl-1 Bim block inactive.
Screening CC(=O)NC1=C(NC2CCS(=O)(=O)C2)C(=O)c2ccccc2C1=O (stereo unspecified) returned Bcl-B Bim block inactive, Bim-Bcl-XL inactive, Bcl-2 Bim block inactive, Bcl-W Bim block inactive, Rad51 HR inh inactive and Bfl-1 Bim block 41.0.
For Cc1ccc(-c2nc(-c3ccccn3)sc2CC(=O)O)cc1 the results were Rad51 HR inh 46.9.
`CN(C(=O)CSc1nnc(-c2ccncc2)n1-c1ccccc1)C1CCS(=O)(=O)C1` (stereo unspecified) gave Rad51 HR inh 48.
`CC(=O)OCCCNc1cc(Sc2ccc(C)cc2)c2nonc2c1[N+](=O)[O-]` gave Bcl-B Bim block inactive, Bim-Bcl-XL inactive, Bcl-2 Bim block inactive, Bcl-W Bim block inactive, Rad51 HR inh inactive and Bfl-1 Bim block inactive.
For Cc1ccc(CNC(=O)CSCc2ccccc2)cc1 the results were Bcl-B Bim block inactive, Bim-Bcl-XL inactive, Bcl-2 Bim block inactive, Bcl-W Bim block inactive, Rad51 HR inh inactive and Bfl-1 Bim block inactive.
`CNC(=O)C12CCC(C)(c3nc4cc(C)c(C)cc4nc31)C2(C)C` (stereo unspecified) gave Bcl-B Bim block inactive, Bim-Bcl-XL inactive, Bcl-2 Bim block inactive, Bcl-W Bim block inactive, Rad51 HR inh inactive and Bfl-1 Bim block inactive.
`O=C(CSCc1ccc(F)cc1)Nc1nc2c(s1)CCCC2` gave Bcl-B Bim block inactive, Bim-Bcl-XL inactive, Bcl-2 Bim block inactive, Bcl-W Bim block inactive, Rad51 HR inh 66.0 and Bfl-1 Bim block inactive.
For C=C1C(C(=O)Nc2ccc(OC)cc2)C1C(=O)Nc1ccc(OC)cc1 (stereo unspecified) the results were Rad51 HR inh inactive.
`O=C(COc1ccccc1)Nc1ccc2c(c1)Cc1cc(NC(=O)COc3ccccc3)ccc1-2` gave Bcl-B Bim block 107.0, Bim-Bcl-XL 103.0, Bcl-2 Bim block 104.0, Bcl-W Bim block 110.0, Rad51 HR inh inactive and Bfl-1 Bim block 91.0.
For CCOC(=O)C(=CNc1ccc(NC2=NCC(C)(C)S2)cc1)C(=O)OCC the results were Rad51 HR inh inactive.
O=C(Nc1ccccc1Cl)c1ccc(-n2cccn2)c([N+](=O)[O-])c1 was read as Bcl-B Bim block inactive, Bim-Bcl-XL inactive, Bcl-2 Bim block inactive, Bcl-W Bim block inactive, Rad51 HR inh inactive and Bfl-1 Bim block inactive.
`COc1ccc(C(=O)C[n+]2cn(C(F)F)c3ccccc32)c(F)c1` gave Bcl-B Bim block inactive, Bim-Bcl-XL inactive, Bcl-2 Bim block inactive, Bcl-W Bim block inactive, Rad51 HR inh inactive and Bfl-1 Bim block inactive.
CC1CCc2sc(C(=O)OCC(=O)NC(C)C)cc2C1 (stereo unspecified) was read as Bcl-B Bim block inactive, Bim-Bcl-XL inactive, Bcl-2 Bim block inactive, Bcl-W Bim block inactive and Bfl-1 Bim block inactive.
`Cc1ccc(-n2cnc(N)c2C(=O)c2cccc([N+](=O)[O-])c2)cc1` gave Rad51 HR inh inactive.
Screening CN1/C(=C\C=C(/C#N)C(=O)Nc2ccc(Cl)cc2)C(C)(C)c2ccccc21 returned Bcl-B Bim block inactive, Bim-Bcl-XL inactive, Bcl-2 Bim block inactive, Bcl-W Bim block inactive, Rad51 HR inh inactive and Bfl-1 Bim block inactive.
`CN(C1=C(NC(=O)c2ccccc2)C(=O)c2ccccc2C1=O)C1CCS(=O)(=O)C1` (stereo unspecified) gave Bcl-B Bim block inactive, Bim-Bcl-XL inactive, Bcl-2 Bim block inactive, Bcl-W Bim block inactive and Bfl-1 Bim block inactive.
Screening CCOC(=O)N1CCN(c2cc(NCCC(=O)O)c3c4c(onc24)-c2ccccc2C3=O)CC1 returned Bcl-B Bim block inactive, Bim-Bcl-XL 40.0, Bcl-2 Bim block inactive, Bcl-W Bim block inactive and Bfl-1 Bim block 43.0.
CCOC(=O)C(=NCC1CCCO1)NNc1ccccc1Cl (stereo unspecified) was read as Rad51 HR inh 44.
`Cc1cccc(N2C(S)=C(C#N)C(=O)NC2c2cccs2)c1` (stereo unspecified) gave Bcl-B Bim block inactive, Bim-Bcl-XL inactive, Bcl-2 Bim block inactive, Bcl-W Bim block inactive, Rad51 HR inh inactive and Bfl-1 Bim block 42.0.
